Each structure is given as a SMILES string.

As usually defined, the IC50 is the concentration needed to halve the response being measured. The low end stands for greater potency, the high end for weaker potency.

The subject of this assay is B16. Kind of assay: Antimelanogenic activity in mouse B16 cells after 4 days by spectrophotometry. The assay is classed as functional, cell-based. To be noted: B16, 96 h. Put shortly:
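Cells seeded at 2 × 10^5 cells/mL and treated in triplicate, with medium changed daily. After 4 d of culture, cells lysed in 1 N NaOH and crude extract transferred for melanin content reading.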
`O=C(NCc1ccc(O)cc1O)c1ccc(O)c(C23CC4CC(CC(C4)C2)C3)c1` showed an IC50 of 0.899 µM. This counts as sub-micromolar.

Take `COc1cc(O)c(C(=O)NCCc2ccc(O)cc2)cc1C12CC3CC(CC(C3)C1)C2`: the 50% inhibitory concentration (IC50) was 1.92 µM. Against the preceding molecule, the IC50 is about 2.1-fold higher.

As for `COc1cc(CNC(=O)c2cc(C34CC5CC(CC(C5)C3)C4)c(O)cc2O)cc(OC)c1`, the IC50 was 2.57 µM.

`COc1ccc(C(=O)NCc2ccc(O)c(O)c2)c(O)c1` showed an IC50 of 8 µM.

In turn, `O=C(NCc1ccc(O)cc1O)c1cc(C23CC4CC(CC(C4)C2)C3)c(O)cc1O` gave an IC50 of 1.2 µM.

As to `COc1ccc(C(=O)NCCc2ccc(O)cc2)c(O)c1`, the IC50 is 5 µM.

Turning to `O=C(NCCc1ccc(O)cc1)c1cc(C23CC4CC(CC(C4)C2)C3)c(O)cc1O`, the IC50 is 1.1 µM.

As to `O=C(NCc1cc(O)ccc1O)c1ccc(O)cc1O`, the IC50 was 24.2 µM.

Consider `COc1ccc(CNC(=O)c2ccc(OC)c(C34CC5CC(CC(C5)C3)C4)c2)cc1OC`, for which the IC50 is 5 µM. This IC50 is about 4.8-fold lower than that of the molecule before.

`COc1cc(CNC(=O)c2cc(C34CC5CC(CC(C5)C3)C4)c(O)cc2O)cc(OC)c1OC`: the IC50 is 2.94 µM.

`O=C(NCc1cc(O)ccc1O)c1cc(C23CC4CC(CC(C4)C2)C3)c(O)cc1O`: half-maximal inhibition (IC50) was put at 0.729 µM.

The molecule `O=C(NCc1ccc(O)cc1)c1cc(C23CC4CC(CC(C4)C2)C3)c(O)cc1O` gave an IC50 of 1.23 µM.

Consider `COc1ccc(OC)c(CNC(=O)c2ccc(O)c(C34CC5CC(CC(C5)C3)C4)c2)c1`, for which the IC50 is 5.41 µM. Compared with the last molecule, the IC50 is about 4.4-fold higher.

Molecule `COc1cc(CNC(=O)c2ccc(OC)c(C34CC5CC(CC(C5)C3)C4)c2)cc(OC)c1` had an IC50 of 5.02 µM.

As for `COc1ccc(C(=O)NCCc2ccc(O)c(O)c2)c(OC)c1`, inhibition was half-maximal at 11 µM (IC50). Against the preceding molecule, the IC50 is about 2.2-fold higher.

In turn, `O=C(NCCc1ccc(O)c(O)c1)c1ccc(O)cc1` gave an IC50 of 75 µM.

Regarding `COc1cc(O)c(C(=O)NCc2ccc(O)c(O)c2)cc1C12CC3CC(CC(C3)C1)C2`, the IC50 is 1.29 µM. Compared with the last molecule, the IC50 is about 58-fold lower.

Consider `O=C(NCCc1ccc(O)c(O)c1)c1ccc(O)c(C23CC4CC(CC(C4)C2)C3)c1`, for which 2.09 µM corresponded to half-maximal inhibition (IC50). Compared with the last molecule, the IC50 is about 1.6-fold higher.

Turning to `COc1ccc(CNC(=O)c2cc(C34CC5CC(CC(C5)C3)C4)c(O)cc2O)c(OC)c1`, the IC50 is 3.69 µM. This IC50 lies about 1.8-fold higher than the previous one.

Molecule `COc1cc(O)c(C(=O)NCCc2ccc(O)c(O)c2)cc1C12CC3CC(CC(C3)C1)C2` had an IC50 of 1.25 µM. Compared with the last molecule, the IC50 is about 3-fold lower.

In the case of `COc1ccc(C(=O)NCc2ccc(O)c(O)c2)cc1`, the IC50 was 10 µM.

As to `COc1ccc(OC)c(CNC(=O)c2ccc(OC)c(C34CC5CC(CC(C5)C3)C4)c2)c1`, the IC50 is 3.14 µM.

In turn, `COc1ccc(C(=O)NCCc2ccc(O)c(O)c2)cc1` showed an IC50 of 23 µM.

The molecule `O=C(NCc1ccc(O)c(O)c1)c1ccc(O)c(C23CC4CC(CC(C4)C2)C3)c1` had an IC50 of 2.57 µM. This IC50 is about 8.9-fold lower than that of the molecule before.

Molecule `COc1ccc(C(=O)NCc2ccc(O)c(O)c2)c(OC)c1` gave an IC50 of 8.99 µM.

As for `COc1ccc(C(=O)NCCc2ccc(O)c(O)c2)cc1C12CC3CC(CC(C3)C1)C2`, half-maximal inhibition (IC50) was put at 2.33 µM.

For the molecule `COc1ccc(CCNC(=O)c2ccc(OC)c(C34CC5CC(CC(C5)C3)C4)c2)cc1OC`, half-maximal inhibition (IC50) was put at 4.5 µM.

Turning to `COc1ccc(C(=O)NCCc2ccc(O)cc2)c(OC)c1`, it took 27 µM to reach half-maximal inhibition (IC50).

On to `COc1ccc(C(=O)NCc2ccc(O)c(O)c2)cc1C12CC3CC(CC(C3)C1)C2`, for which the IC50 was 2.23 µM. This IC50 lies about 12-fold lower than the previous one.

With `O=C(NCCc1ccc(O)c(O)c1)c1cc(C23CC4CC(CC(C4)C2)C3)c(O)cc1O`, the IC50 is 4.33 µM.

On to `COc1ccc(CNC(=O)c2cc(C34CC5CC(CC(C5)C3)C4)c(O)cc2O)cc1OC`, for which the midpoint of inhibition, the IC50, lay at 3.81 µM. This IC50 and that of the molecule before are within 1.5-fold of each other.

In turn, `O=C(NCc1ccc(O)c(O)c1)c1ccc(O)cc1` gave an IC50 of 55 µM.

The molecule `COc1ccc(CNC(=O)c2cc(C34CC5CC(CC(C5)C3)C4)c(O)cc2O)c(O)c1` gave an IC50 of 5.71 µM.

`COc1ccc(C(=O)NCc2ccc(O)cc2O)cc1C12CC3CC(CC(C3)C1)C2` showed an IC50 of 1.4 µM.

`COc1cc(OC)c(C23CC4CC(CC(C4)C2)C3)cc1C(=O)NCCc1ccc(O)cc1`: the IC50 is 1.2 µM.

In the case of `COc1ccc(C(=O)NCCc2ccc(O)cc2)cc1C12CC3CC(CC(C3)C1)C2`, the IC50 is 3.41 µM.

Take `COc1cc(CNC(=O)c2ccc(O)c(C34CC5CC(CC(C5)C3)C4)c2)cc(OC)c1`: inhibition was half-maximal at 4.44 µM (IC50).

`O=C(NCc1ccc(O)c(O)c1)c1ccc(O)cc1O`: inhibition was half-maximal at 8 µM (IC50).

Molecule `COc1ccc(CCNC(=O)c2cc(C34CC5CC(CC(C5)C3)C4)c(O)cc2O)cc1OC` gave a half-inhibitory concentration (IC50) of 4.08 µM.

Molecule `COc1ccc(CNC(=O)c2ccc(O)c(C34CC5CC(CC(C5)C3)C4)c2)cc1OC` had an IC50 of 3.86 µM.

Regarding `O=C(NCc1ccc(O)c(O)c1)c1cc(C23CC4CC(CC(C4)C2)C3)c(O)cc1O`, the IC50 was 2.5 µM.

In turn, `COc1ccc(OC)c(CNC(=O)c2cc(C34CC5CC(CC(C5)C3)C4)c(O)cc2O)c1` gave an IC50 of 4.1 µM. This IC50 lies about 1.6-fold higher than the previous one.

In turn, `COc1ccccc1CNC(=O)c1cc(C23CC4CC(CC(C4)C2)C3)c(O)cc1O` showed a half-maximal inhibitory concentration (IC50) of 2.31 µM.

The values above are taken from ChEMBL document CHEMBL3102754, “3D-QSAR study of adamantyl N-benzylbenzamides as melanogenesis inhibitors” (Bioorg Med Chem Lett, 2014).
